Data from PMC6068850 (World Journal of Hepatology, 2018).
Values after ≈ are worked out from the molar mass of the structure shown.

What was measured:
[1] = In vitro release in rat stomach homogenates; type: in vitro ADME; settings: till 3 h
How it was run: (§1)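 Incubations in rat stomach homogenate ran up to 3 h; those in intestinal homogenate ran up to 6 h. Intact prodrug and released INH were quantified simultaneously by validated reverse-phase C18 HPLC using prodrug-specific mobile phases at 1 mL/min with UV detection. Percent hydrolysed and INH released came from calibration curves. Rate constants, half-lives and kinetic order were calculated; samples were run in triplicate.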

[2] = In vitro release kinetics in rat intestinal homogenates; type: in vitro ADME; settings: for % Prodrug hydrolysed / K ± SD (hydrolysis rate constant): rat intestinal homogenates; for % Prodrug hydrolysed: over 6 h; for K ± SD (hydrolysis rate constant): first-order kinetics, average of three readings; for half-life: rat, intestinal homogenates
How it was run: as §1

[3] = In vitro stability in phosphate buffer; type: physicochemical; settings: 0.05 mol/L phosphate buffer, 37 °C, till 6 h, HPLC
How it was run: (§2)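 5 mL aliquots were replaced with fresh buffer at 0, 15, 30, 45, 60 min, then every 30 min to 3 h (HCl) or 6 h (phosphate). Analysed by reverse-phase C18 HPLC against 10-100 μg/mL calibration curves; triplicate.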

[4] = system: superoxide dismutase (SOD); assay: Liver superoxide dismutase activity, hepatoprotective study; type: in vivo, Wistar rats; settings: 21 d oral; for Level of SOD re-established: dose equimolar to INH 150 mg/kg/day
Wistar rats = assay: Evaluation of hepatoprotective potential; type: in vivo; settings: male Wistar rats, 21 d oral
How it was run: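 Male Wistar rats (180-200 g), acclimatized 1 wk, randomized into 8 groups of 6. Oral suspensions in 1% sodium CMC for 21 d: INH 150 mg/kg/day, prodrugs and physical mixtures equimolar to INH, saline control. On day 22, rats were fasted overnight, bled retrobulbarly and sacrificed. Endpoints: serum ALT/AST, TG, cholesterol; liver SOD, GSHPx, MDA; blinded H&E histology.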

Aqueous solubility = type: physicochemical; settings: aqueous (water)
[5] = system: alanine aminotransferase (ALT); assay: Estimation of serum alanine aminotransferase; type: in vivo, Wistar rats; settings: 21 d oral, mean ± SEM
How it was run: (§3)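 Serum aminotransferases were measured colorimetrically with commercial kits (Reitman–Frankel method). Male Wistar rats (6/group) were dosed orally for 21 d in 1% sodium CMC, INH 150 mg/kg/day, test compounds equimolar. Blood was drawn retrobulbarly after an overnight fast on day 22. Mean ± SEM; one-way ANOVA with Dunnett's test versus the INH group.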

malondialdehyde (MDA) = assay: Assay of lipid peroxidation products in liver; type: in vivo, Wistar rats; settings: 21 d oral, treated groups vs INH-treated group
How it was run: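 Hepatic lipid peroxidation was measured as thiobarbituric-acid-reactive MDA (Ohkawa method). 1,1,3,3-tetraethoxypropane was the standard, and results were expressed as micromoles per gram of tissue. Livers came from male Wistar rats (6/group) given oral suspensions in 1% sodium CMC for 21 d, INH 150 mg/kg/day, test compounds equimolar. Mean ± SEM; one-way ANOVA/Dunnett versus the INH group.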

[6] = system: aspartate aminotransferase (AST); assay: Estimation of serum aspartate aminotransferase; type: in vivo, Wistar rats; settings: 21 d oral, mean ± SEM
How it was run: as §3

[7] = In vitro stability in HCl buffer; type: physicochemical; settings: 0.05 mol/L HCl, 37 °C, till 3 h, HPLC
How it was run: as §2

rat liver = assay: Histopathological analysis of rat liver; type: in vivo, Wistar rats; settings: H&E-stained liver sections, 21 d oral
How it was run: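 Male Wistar rats (180-200 g), acclimatized 1 wk at 24 ± 1 °C, 45%-55% humidity, 12:12 h light/dark; 8 groups of 6. Oral dosing for 21 d as a suspension in 1% sodium CMC, with doses equimolar to the parent drug. On day 22, rats were fasted overnight, bled and sacrificed. Liver was washed in ice-cold saline, fixed in 10% formalin, sectioned, H&E-stained and photographed under light microscopy.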

[8] = In vivo release studies after oral administration of NI; set-up: species or system Wistar rats
How it was run: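 Male Wistar rats were fasted 24 h and housed individually in metabolic cages. They received an oral suspension of test compound in 1.0 mL saline, 309 mg/kg (equimolar to INH). EDTA blood was collected at 0 min, every 15 min for 1 h, every 2 h to 10 h, and at 24 h. Samples were spun 5000 rpm at 0-5 °C, methanol-precipitated and analysed by HPLC. Urine and faeces were pooled over 24 h.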

[9] = system: glutathione peroxidase (GSHPx); assay: Liver glutathione peroxidase, hepatoprotective study; type: in vivo, Wistar rats; settings: 21 d oral; for Level of GSHPx re-established: dose equimolar to INH 150 mg/kg/day

SMILES	Release of INH in stomach homogenates [1]	% Prodrug hydrolysed [2] [%]	K ± SD (hydrolysis rate constant) [2] [min⁻¹]	half-life [2] [h]	Stability in phosphate buffer, pH 7.4 [3]	Level of SOD re-established [4] [%]	Hepatoprotective potential assessment (overall) (Wistar rats)	solubility (Aqueous solubility) [mg/mL]	ALT level [5] [U/L]	Effect on MDA level (in words) (malondialdehyde (MDA))	AST level [6] [U/L]	Stability in HCl buffer, pH 1.2 [7]	Liver histopathology findings (rat liver)	Level of GSHPx re-established [9] [%]	further results
CC(=O)NC(CS)C(=O)NNC(=O)c1ccncc1 (stereo not shown) [NI, N-{1-mercaptomethyl-2-oxo-2-[N’-(pyridine-4-carbonyl)-hydrazino]-ethyl}-acetamide]	Negligible	94.93	0.0034	3.89	Stable	93.39	noteworthy effects	104 (≈ 368 mM)	48 ± 4.50	better compared to that achieved with MI	46 ± 7.30	Stable	reversal of such pathology, with no evidence of necrosis, inflammation or fibrosis	100	INH in urine and faeces samples ([8]; 24 h pooled samples): without any presence; Intact NI in urine and faeces samples ([8]; 24 h pooled samples): not observed; Time at which intact NI completely disappeared from blood ([8]; Wistar rats, blood): 7.5 to 9 h; Time from which concentration of intact NI in blood started declining ([8]; Wistar rats, blood): 5.5 to 6.5 h; Time of appearance of intact NI in blood ([8]; Wistar rats, blood): 2 to 2.5 h
NNC(=O)c1ccncc1 [INH, isoniazid, reference compound]								135 (≈ 984 mM)	144 ± 7.70	significantly higher	148 ± 7.60		all these pathological changes were noticed		Effect on level of SOD (in words) [4]: significantly lower; Effect on level of GSHPx (in words) [9]: significantly lower
CSCCC(N)C(=O)NNC(=O)c1ccncc1 (stereo not shown) [MI, Isonicotinic acid N’-(2-amino-4-methylsulfanyl-butyryl)-hydrazide]	Negligible	86.55	0.0051	3.02	Stable	88.69	moderate effects	114 (≈ 425 mM)				Stable	minimal inflammation, with minimal portal triaditis and mild dilation of blood sinusoids	93.87	
CC(S)C(=O)NCC(=O)NNC(=O)c1ccncc1 (stereo not shown) [MGI, 2-Mercapto-N-{2-oxo-2-[N’-(pyridine-4-carbonyl)-hydrazino]-ethyl}-propionamide]	Negligible	70.11	0.0033	3.62	Stable	71.98	moderate effects	94 (≈ 333 mM)		better compared to that achieved with MI		Stable	minimal inflammation, with minimal portal triaditis and mild dilation of blood sinusoids	91.83	
